Results on 1 compound are retold here after ChEMBL document CHEMBL4422637, “Identification of dual role of piperazine-linked phenyl cyclopropyl methanone as positive allosteric modulator of 5-HT2C and negative allosteric modulator of 5-HT2B receptors” (Eur J Med Chem, 2019).

In data set [1] the target is T1, 5-hydroxytryptamine receptor 2C (Homo sapiens) (UniProt P28335).
T1 sequence (whole entry): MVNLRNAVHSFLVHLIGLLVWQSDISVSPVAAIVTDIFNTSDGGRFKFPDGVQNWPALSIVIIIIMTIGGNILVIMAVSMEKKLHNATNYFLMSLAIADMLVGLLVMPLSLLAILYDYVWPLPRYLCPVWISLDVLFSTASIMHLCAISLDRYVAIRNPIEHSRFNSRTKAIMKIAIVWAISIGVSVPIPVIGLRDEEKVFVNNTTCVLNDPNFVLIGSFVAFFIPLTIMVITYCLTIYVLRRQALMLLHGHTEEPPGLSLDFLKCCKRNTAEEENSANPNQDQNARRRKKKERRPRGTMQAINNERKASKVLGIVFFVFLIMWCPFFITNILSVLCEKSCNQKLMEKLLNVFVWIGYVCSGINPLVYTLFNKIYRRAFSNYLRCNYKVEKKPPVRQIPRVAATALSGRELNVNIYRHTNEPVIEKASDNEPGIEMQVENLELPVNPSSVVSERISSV
The experiment in a line: Agonist activity at 5HT2C receptor (unknown origin) expressed in HEK293 cells co-expressing NFAT-RE at 10 uM after 6 to 12 hrs by Bright-Glo luciferase reporter gene assay. In kind it is cell-based. In outline:
(§1)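 Primary screen at 5-HT2C in transiently co-transfected HEK293T (receptor plus NFAT-RE luciferase plasmids, 50,000 cells/well). Compounds tested in triplicate at a final 10 µM in HEPES-buffered HBSS pH 7.4 and incubated 6-12 h. Luminescence read within 5 min of Bright-Glo (1 mg/ml final). Signal normalized to the 5-HT maximal response.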
(In general: A reporter such as luciferase makes a cellular process visible.)

The target of data set [2] is T1, 5-hydroxytryptamine receptor 2C (Homo sapiens). The experiment in a line: Positive allosteric modulation of 5HT2C receptor (unknown origin) expressed in HEK293 cells co-expressing NFAT-RE assessed as increase in serotonin-induced reponse at 10 uM after 6 to 12 hrs by Bright-Glo luciferase reporter gene assay relative to serotonin. It counts as cell-based. An outline of the steps: (§2)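 Transiently co-transfected HEK293T cells expressing 5-HT2A, 5-HT2B or 5-HT2C with NFAT-RE luciferase, 50,000 cells/well. Test compound added first at 10 µM, 1 µM or 100 nM, in triplicate. A 5-HT concentration-response (10 µM to 0.01 nM) followed, then 6-12 h incubation. Bright-Glo luminescence was fitted by non-linear regression, with Emax normalized to 5-HT alone (100%). n=3-4.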

The target is the same in data set [3]. The data set is described as follows: Positive allosteric modulation of 5HT2C receptor (unknown origin) expressed in HEK293 cells co-expressing NFAT-RE assessed as increase in serotonin-induced reponse at 1 uM after 6 to 12 hrs by Bright-Glo luciferase reporter gene assay relative to serotonin. In kind it is cell-based. An outline of the steps: as §2
The target is the same in data set [4]. The data set is described as follows: Positive allosteric modulation of 5HT2C receptor (unknown origin) expressed in HEK293 cells co-expressing NFAT-RE assessed as increase in serotonin-induced reponse at 100 nM after 6 to 12 hrs by Bright-Glo luciferase reporter gene assay relative to serotonin. In kind it is cell-based. An outline of the steps: as §2
The target is the same in data set [5]. The data set is described as follows: Positive allosteric modulation of 5HT2C receptor (unknown origin) expressed in HEK293 cells co-expressing NFAT-RE assessed as increase in serotonin-induced intracellular calcium flux at 1 uM preincubated for 15 mins followed by serotonin stimulation and measured for 120 secs by Fluo-4NW dye based fluorescence assay relative to serotonin. In kind it is functional, cell-based. An outline of the steps: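 5-HT2C-transfected HEK293T cells, 50,000 cells/well, loaded with Fluo-4NW calcium dye. Compound (1 µM) preincubated 15 min. 5-HT then added at 35 µl/min and fluorescence (ex 494/em 516 nm) recorded for 120 s. Fold change was calculated against baseline from the first 5 s before ligand addition. Emax normalized to 5-HT alone.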
For orientation: Calcium flux is commonly read through the fluorescence of an indicator in the cells.

Data set [6] shares this target. The data set is described as follows: Agonist activity at 5HT2C receptor (unknown origin) expressed in HEK293 cells co-expressing NFAT-RE at 10 uM after 6 to 12 hrs by Bright-Glo luciferase reporter gene assay relative to control. It counts as cell-based. An outline of the steps:
as §1

Data set [7] has as its target T2, 5-hydroxytryptamine receptor 2B (Homo sapiens, UniProt P41595). The experiment in a line: Negative allosteric modulation of 5HT2B receptor (unknown origin) expressed in HEK293 cells co-expressing NFAT-RE assessed as reduction in serotonin-induced reponse after 6 to 12 hrs by Bright-Glo luciferase reporter gene assay. It counts as cell-based. In outline:
as §2

A further data set has as its target 5HT2A receptor (Homo sapiens, UniProt P28223). The experiment in a line: Positive allosteric modulation of 5HT2A receptor (unknown origin) expressed in HEK293 cells co-expressing NFAT-RE assessed as increase in serotonin-induced reponse at 1 uM after 6 to 12 hrs by Bright-Glo luciferase reporter gene assay relative to serotonin. In kind it is cell-based. The settings on record: HEK293 cells expressing 5HT2A receptor and NFAT-RE reporter. An outline of the steps: as §2

Another data set concerns the target 5HT2B receptor (Homo sapiens, UniProt P41595). The experiment in a line: Positive allosteric modulation of 5HT2B receptor (unknown origin) expressed in HEK293 cells co-expressing NFAT-RE assessed as increase in serotonin-induced reponse at 1 uM after 6 to 12 hrs by Bright-Glo luciferase reporter gene assay relative to serotonin. The following applies: HEK293 cells expressing 5HT2B receptor and NFAT-RE reporter. In kind it is cell-based. In outline:
as §2

The target of data set [8] is T3, 5-hydroxytryptamine receptor 2A (Homo sapiens, UniProt P28223). The data set is described as follows: Agonist activity at 5HT2A receptor (unknown origin) expressed in HEK293 cells co-expressing NFAT-RE after 6 to 12 hrs by Bright-Glo luciferase reporter gene assay. It counts as cell-based. An outline of the steps: (§3)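 HEK293T cells transiently co-transfected (PEI) with 0.1 µg/well receptor plasmid (5-HT2A, 5-HT2B or 5-HT2C) plus 0.1 µg/well NFAT-RE luciferase reporter, plated 50,000 cells/well 24 h before treatment. Compounds tested in triplicate from 10 µM down to 0.01 nM in HBSS/20 mM HEPES pH 7.4, incubated 6-12 h. Luminescence read within 5 min of Bright-Glo (1 mg/ml final). RLU fitted by non-linear regression; 5-HT Emax set to 100%.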
T3 sequence (P28223 whole entry): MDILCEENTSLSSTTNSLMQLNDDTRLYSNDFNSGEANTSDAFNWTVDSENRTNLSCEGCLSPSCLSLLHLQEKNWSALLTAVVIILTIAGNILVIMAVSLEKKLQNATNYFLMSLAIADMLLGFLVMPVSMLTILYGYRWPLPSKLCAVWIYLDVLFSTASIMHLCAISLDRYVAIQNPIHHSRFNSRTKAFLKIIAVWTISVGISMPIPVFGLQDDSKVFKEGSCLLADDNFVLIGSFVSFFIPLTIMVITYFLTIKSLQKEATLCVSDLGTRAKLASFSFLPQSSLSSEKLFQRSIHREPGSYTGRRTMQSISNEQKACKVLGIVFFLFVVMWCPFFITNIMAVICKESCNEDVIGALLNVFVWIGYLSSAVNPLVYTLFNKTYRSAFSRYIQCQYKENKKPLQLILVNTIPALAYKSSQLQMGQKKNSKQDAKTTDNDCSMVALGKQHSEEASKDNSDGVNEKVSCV

Data set [9] deals with Rattus norvegicus. The experiment in a line: Induction of anorexia in Sprague-Dawley rat assessed as suppression of food intake at 2 pmol, icv measured after 3 to 6 hrs. It counts as functional, organism-based. An outline of the steps:
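Adult SD rats (150-200 g) on a 12 h light/dark cycle at 22 °C, cannulated in the right ventricle. Rats were fasted 4 h with free access to water, then dosed i.c.v. with 2 pmol/rat (2 µL) in aCSF vehicle; lorcaserin 2 pmol/rat served as positive control. Weighed pellets were given 10 min later, and remaining food plus spillage was weighed at 3, 6 and 24 h; n=4.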

In data set [10] the test system is Rattus norvegicus. The experiment in a line: Induction of anorexia in Sprague-Dawley rat assessed as suppression of food intake at 2 pmol, icv measured after 24 hrs. In kind it is functional, organism-based. In outline:
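Adult SD rats (150-200 g) on a 12 h light/dark cycle at 22 °C, with a cannula in the right ventricle (AP -0.9, ML -1.5, DV -3.5). Rats were food-deprived for 4 h with water available. Compound given i.c.v. at 2 pmol/rat in 2 µL, vehicle aCSF; lorcaserin 2 pmol as positive control. Weighed pellets were supplied 10 min later. Remaining food including spillage was weighed at 3, 6 and 24 h; n=4.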

For data set [11], the target named is T2, 5-hydroxytryptamine receptor 2B. The data set is described as follows: Agonist activity at 5HT2B receptor (unknown origin) expressed in HEK293 cells co-expressing NFAT-RE after 6 to 12 hrs by Bright-Glo luciferase reporter gene assay. In kind it is cell-based. An outline of the steps:
as §3

Data set [12] deals with T1, 5-hydroxytryptamine receptor 2C (Homo sapiens). The experiment in a line: Agonist activity at 5HT2C receptor (unknown origin) expressed in HEK293 cells co-expressing NFAT-RE after 6 to 12 hrs by Bright-Glo luciferase reporter gene assay. In kind it is cell-based. In outline:
as §3

Data set [13] addresses T4, 5-hydroxytryptamine receptor 2C (Homo sapiens, UniProt P28335).
T4 sequence (P28335 whole entry): T1 sequence (whole entry)
The data set is described as follows: Positive allosteric modulation of 5HT2C receptor (unknown origin) expressed in HEK293 cells co-expressing NFAT-RE assessed as increase in serotonin-induced reponse after 6 to 12 hrs by Bright-Glo luciferase reporter gene assay. In kind it is cell-based. An outline of the steps:
as §2

For data set [14], the target named is T3, 5-hydroxytryptamine receptor 2A. The data set is described as follows: Positive allosteric modulation of 5HT2A receptor (unknown origin) expressed in HEK293 cells co-expressing NFAT-RE assessed as increase in serotonin-induced reponse after 6 to 12 hrs by Bright-Glo luciferase reporter gene assay. In kind it is cell-based. An outline of the steps: as §2

The target in data set [15] is T2, 5-hydroxytryptamine receptor 2B. The data set is described as follows: Positive allosteric modulation of 5HT2B receptor (unknown origin) expressed in HEK293 cells co-expressing NFAT-RE assessed as increase in serotonin-induced reponse after 6 to 12 hrs by Bright-Glo luciferase reporter gene assay. It counts as cell-based. In outline: as §2

Active and inactive are the calls of the source. The calls are words filed in the database; no cut-off is given here.

T2 sequence (P41595 whole entry): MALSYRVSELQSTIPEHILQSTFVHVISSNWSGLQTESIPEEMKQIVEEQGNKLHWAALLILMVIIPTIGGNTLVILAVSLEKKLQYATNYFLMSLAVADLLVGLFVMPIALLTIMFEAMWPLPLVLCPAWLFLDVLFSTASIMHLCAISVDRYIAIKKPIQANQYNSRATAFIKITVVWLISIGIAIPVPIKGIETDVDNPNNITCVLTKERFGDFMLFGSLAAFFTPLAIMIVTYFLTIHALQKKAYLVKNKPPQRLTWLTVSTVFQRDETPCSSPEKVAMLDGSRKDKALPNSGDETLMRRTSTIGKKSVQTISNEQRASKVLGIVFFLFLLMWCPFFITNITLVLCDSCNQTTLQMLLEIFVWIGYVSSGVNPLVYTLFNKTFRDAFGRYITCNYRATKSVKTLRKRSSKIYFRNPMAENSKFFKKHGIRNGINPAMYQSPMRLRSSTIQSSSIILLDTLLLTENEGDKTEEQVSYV
5HT2A receptor, sequence (P28223 whole entry): as the sequence (P28223 whole entry) above
5HT2B receptor, sequence (P41595 whole entry): as the sequence (P41595 whole entry) above

With `O=C(c1ccc(N2CCN(Cc3ccccc3)CC2)cc1)C1CC1`, the outcome (in data set [1]; with Rattus norvegicus [10]; in data set [12]) was inactive. For the same compound, the maximal response (Emax) is 149% in data set [2], 139 to 146% in [3] and 124% in data set [5]. In addition, the outcome (in data set [4]; with Rattus norvegicus [9]) was Active. Besides, the fold change (FC) in [6] was determined as 2. Moreover, the values for the Activity entry in data set [7], in [8] and in [11] were “Dose-dependent effect”, “Not Active” and “Not Active”, respectively. Besides, the Emax at 1 µM is 99% on 5HT2A receptor and 118% at 5HT2B receptor. Besides, the concentration giving a half-maximal response (EC50) is 5.01 nM in data set [13], 38 nM in data set [14] and 11.7 nM in data set [15].

Broadly, the Emax is the size of the effect at its maximum, as opposed to the concentration needed. As usually defined, the EC50 is the concentration that produces a half-maximal response.
